Ecoli rRNA inh: reduced GFP signal of wild-type E. coli, primary screen, bacterial rRNA inhibitor project, GFP/RFP fluorescence, OD600, single point | E. coli WT GFP vs humanized-ribosome RFP mutants, 24 h; active compounds read low; DMSO median 0, no signal -100 | GFP signal change (wild-type ribosome), % (test concentration not listed) | 1.6% of 350,000 active | AID 720706, 2013;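 active means significant combined selectivity score with lowered wild-type GFP, culture density cut under 30%, mutant RFP and density less affected; inactive means any of these conditions unmet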
Env fusion inh: inhibitors of HIV-1 Env-driven cell-cell fusion, primary screen, HeLa-JRFL effector, CEM21 target cells, luciferase. inhibition, % at 12.3 µM. 1.1% of 360,000 active. AID 651610, 2012;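 active means mean replicate inhibition score of at least 50 and every replicate individually at or above 50; inconclusive means only one of the two criteria met; inactive means mean below 50 and not all replicates reaching 50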
FGF22 binding: binders of human FGF22 protein, primary screen, FGF22 synaptogenesis inhibitor project, biophysical, thermal shift, single point; 1.5% of 340,000 active; recombinant FGF22 thermal shift, SYPRO orange fluorescence; percent of sucrose octasulfate shift, DMSO zero; AID 651658, 2012; activity (Tm shift, normalised), % at 9.99 µM;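 active means mean Tm shift, scaled 0 neutral to 100 positive control, at about 1.3% or above, every replicate too, limit read from the data; inconclusive means no clear call, values can overlap the other calls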
ERAP1 inh: human ERAP1 aminopeptidase inhibitors, primary screen, biochemical, single point, plate reader. recombinant ERAP1, Leu-AMC fluorescence, 60 min. inhibition, % at 10.7 µM. 0.15% of 340,000 active. Endoplasmic reticulum aminopeptidase 1 (Homo sapiens), Q9NZ08. AID 652197, 2013;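 active means mean replicate inhibition of at least 30%, or all replicates individually reaching that 30% level; inactive means mean below 30% and not every replicate reaching it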
Target sequence (Q9NZ08 whole entry, looked up): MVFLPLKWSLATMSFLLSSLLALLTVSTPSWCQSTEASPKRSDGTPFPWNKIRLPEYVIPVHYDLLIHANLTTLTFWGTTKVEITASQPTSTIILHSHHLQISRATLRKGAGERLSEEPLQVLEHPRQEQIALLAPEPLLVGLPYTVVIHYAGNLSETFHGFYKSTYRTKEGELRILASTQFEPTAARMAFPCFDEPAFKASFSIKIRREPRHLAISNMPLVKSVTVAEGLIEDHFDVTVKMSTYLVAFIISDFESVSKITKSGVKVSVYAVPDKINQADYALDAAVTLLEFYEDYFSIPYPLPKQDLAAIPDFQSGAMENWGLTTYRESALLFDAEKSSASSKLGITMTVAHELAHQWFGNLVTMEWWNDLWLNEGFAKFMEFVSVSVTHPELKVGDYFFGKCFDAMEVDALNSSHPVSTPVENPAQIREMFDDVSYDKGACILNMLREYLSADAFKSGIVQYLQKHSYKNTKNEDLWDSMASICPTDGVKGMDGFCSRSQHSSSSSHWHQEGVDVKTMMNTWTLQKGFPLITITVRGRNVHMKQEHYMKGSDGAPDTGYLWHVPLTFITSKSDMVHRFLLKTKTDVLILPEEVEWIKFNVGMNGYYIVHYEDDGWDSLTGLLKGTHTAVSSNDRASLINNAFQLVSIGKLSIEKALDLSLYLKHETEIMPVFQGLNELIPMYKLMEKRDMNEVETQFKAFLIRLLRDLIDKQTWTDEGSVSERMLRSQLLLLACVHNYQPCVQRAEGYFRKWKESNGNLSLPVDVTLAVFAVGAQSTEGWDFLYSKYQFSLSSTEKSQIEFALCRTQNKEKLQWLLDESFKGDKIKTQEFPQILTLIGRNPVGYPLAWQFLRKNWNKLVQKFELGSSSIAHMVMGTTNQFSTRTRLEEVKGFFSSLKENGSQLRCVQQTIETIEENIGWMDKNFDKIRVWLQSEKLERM
Cneo AK release: Cryptococcus neoformans cell lysis inducers, primary screen, AK release luminescence, single concentration | AID 651654, 2012 | lysis activity, % at 15 µM | C. neoformans lysis, adenylate kinase release luminescence, 4 h; normalised: neutral wells 0, clomiphene wells 100 | 0.2% of 360,000 active;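 active means mean lysis activity across replicates of at least 80%, whatever share of replicates individually reach that level; inactive means mean lysis activity below 80%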
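Material: C. neoformans cells; Schedule: 4 h static compound exposure, 37 °C, read 1 h post-reagent; Measured by: adenylate kinase release luminescence; Read-out: signal increase indicating cell lysis; Controls: Clomiphene as positive lysis control.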
PGC1a acetyl inh: inhibitors of PGC1a acetylation signal, primary screen, cell-based, U2OS, AlphaScreen, inhibitor mode | AlphaScreen anti-acetyl-lysine; with virally co-expressed GCN5 acetyltransferase | inhibition, % at 15.6 µM | 0.17% of 350,000 active | AID 651687, 2012;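 active means every replicate shows inhibition of at least 40%; inconclusive means mean inhibition at least 40% but some replicate below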
HepG2 tox: cytotoxicity in HepG2 cells, dose response, cytotoxicity control, cell-based, CellTiter-Glo luminescence, cherry-pick, set 4. 30 tested, under 10 active. HepG2 viability, ATP luminescence, 72 h. AID 743480, 2014. activity change, negative = cytotoxicity, unspecified at 26 µM. shares compounds with Ecoli rRNA inh;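 active means compounds whose fitted half-maximal signal-loss concentration is at most twice their highest valid dose; inconclusive means flat curve with 30 to 70% signal loss, or poor fit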
AID977621: growth inhibition of wild-type GFP E. coli, dose response, H69 mutant RFP, cherry-pick; E. coli wild-type GFP strain growth, fluorescence, 24 h; activity change, negative = inhibition at 50 µM; 1,900 tested, under 10 active; AID 977621, 2014; shares compounds with Ecoli rRNA inh;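 active means Wild-type ribosome reporter drop at least double the humanized mutant ribosome reporter drop, growth loss under a set limit; inconclusive means no clear call, values can overlap the other calls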;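 further: wild-type GFP and H69 mutant RFP strains grown together 50/50 in each well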
AID977628: E. coli growth inhibition, wild-type GFP versus h24 humanized RFP strain, dose response, h24 mutant RFP vs wild-type GFP, cherry-pick. 1,900 tested, under 10 active. shares compounds with Ecoli rRNA inh. E. coli WT GFP strain growth, fluorescence, 24 h. AID 977628, 2014. activity change, negative = inhibition at 50 µM;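 active means compound lowering the normal-ribosome reporter at least twice as much as the humanized-ribosome reporter, growth loss under a set limit; inconclusive means no clear call, values can overlap the other calls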;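 further: wild-type GFP and h24 humanized RFP strains co-cultured 1 to 1 per well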
Numbers stand for hits; . = inactive; ? = inconclusive; / = no result shown. The list is not random: actives were taken first. Their share in the collection is about 3.5%.

SMILES	Ecoli rRNA inh	Env fusion inh	FGF22 binding	ERAP1 inh	Cneo AK release	PGC1a acetyl inh	AID977621	AID977628	others
COc1ccccc1C(=O)N1C[C@@H]2[C@H](c3ccccc31)[C@@H](CO)N2C(=O)Cc1ccccc1	.	/	.	.	.	.	/	/
Cc1cc(C(=O)COC(=O)CNC(=O)c2ccccc2)c(C)n1CC1CCCO1 (stereo unspecified)	-20	.	.	.	/	.	.	.
O=C(Nc1ccc(F)cc1)N1CCCCN2[C@@H](CO)[C@H](c3ccc(-c4ccncc4)cc3)[C@@H]2C1	-19.6	/	.	.	.	.	.	/
Cc1ccc(CNC(=O)c2nn(C)c3c2CS(=O)(=O)c2ccccc2-3)cc1	.	.	.	.	.	/	/	/
Cc1ccc2nc(SCC(=O)c3ccc4c(c3)NC(=O)CO4)[nH]c2c1	-21	.	.	.	/	.	.	?
COc1ccc(NC(=O)Nc2cccc3c2O[C@H](CN(C)S(=O)(=O)c2ccc(C)cc2)[C@H](C)CN([C@@H](C)CO)C3=O)cc1	-19	.	.	.	.	.	/	?
COc1ccc(-n2cc(-c3ccccc3)c3c(N4CCOCC4)ncnc32)cc1	-29.4	.	.	.	.	.	/	?	HepG2 tox=.
COc1ccc(S(=O)(=O)Nc2ccc3c(c2)C(=O)N([C@@H](C)CO)C[C@@H](C)[C@H](CN(C)C(=O)Nc2cccc4ccccc24)OCCCC[C@@H](C)O3)cc1	.	.	.	/	.	.	/	/
CCOc1ccc2nc(SCC(=O)Nc3nonc3C)[nH]c2c1	-20	.	.	.	/	.	.	.
CCOc1ccc2[nH]c3c(NCCN(C)C)ncnc3c2c1	-13	.	.	.	.	.	.	?
C=CCNC(=S)Nc1cccc(N)c1	.	.	.	/	.	/	/	/
C[C@H]1CN([C@@H](C)CO)C(=O)c2cc(NS(=O)(=O)c3cccs3)ccc2O[C@@H]1CN(C)Cc1ccc(-c2ccccc2)cc1	.	/	.	.	.	.	/	/
CCCCCCC(=O)O	.	/	.	.	.	.	/	/
CCn1c(O)c(N=NC(=O)c2cccnc2)c2cc(Br)ccc21	.	.	.	.	.	.	/	/
COc1cc(NC(=O)c2ccc(Cl)cc2)c(OC)cc1NC(=O)CN1CCCCC1	-26.3	.	.	.	/	.	.	.
Cc1cc(CNC(=O)c2cc(-c3ccccc3)nc3ccccc23)nn1C	-24	.	.	.	/	.	.	.
Cn1c(/C(C#N)=C(\O)COc2ccc3ccccc3c2)nc2ccccc21	.	/	/	.	.	/	/	/
CSc1nc(SCCN(C)C)c2c3c(sc2n1)COC(C)(C)C3	-23	.	.	.	/	/	/	.
Cc1cc(C(=O)Nc2ccc3ccccc3c2)c(C)o1	-22.0	.	.	.	.	/	.	.
Nc1cc([N+](=O)[O-])ccc1Nc1ccc(O)cc1	-24.1	.	.	.	.	.	/	?
CC(C)(C)c1ccc2c(c1)C(c1ccc3c(c1)OCO3)CC(=O)O2 (stereo unspecified)	-25	.	.	/	.	.	.	/
NC(=O)c1ccsc1NC(=O)COC(=O)CSc1ccc(Cl)cc1	-21	.	.	.	.	.	/	?
CO[C@H]1CN(C)C(=O)c2cc(NC(=O)C3CC3)ccc2OC[C@H](C)NC[C@H]1C	.	/	.	.	/	.	/	/
CN(c1ccc(C(=O)NCc2cccs2)cc1)S(=O)(=O)c1ccccc1	-18	.	.	/	/	/	.	.
CCN(C(=O)CN1C(=O)NC2(CCCC2)C1=O)c1nc2c(C)cccc2s1	.	.	.	.	.	.	/	/
SMILES	Ecoli rRNA inh	Env fusion inh	FGF22 binding	ERAP1 inh	Cneo AK release	PGC1a acetyl inh	AID977621	AID977628	others
Nc1c(Cl)cc2c(c1Br)Cc1ccccc1-2	.	.	.	.	.	.	/	/
O=C(Nc1ccc(Nc2ccccc2)cc1)c1ccc(F)cc1	-21	.	.	.	.	.	.	.
CN1C(=O)c2cc(NC(=O)c3cccc(F)c3)ccc2OC[C@@H]2O[C@@H](CC(=O)Nc3ccccc3)CC[C@@H]21	.	/	.	.	.	.	/	/
C[C@@H]1CCCCO[C@H](CN(C)C(=O)CCCN(C)C)[C@H](C)CN([C@@H](C)CO)C(=O)c2cc(NC(=O)Nc3cccc4ccccc34)ccc2O1	-36.1	.	.	.	.	.	/	/	HepG2 tox=.
COc1ccc(C2CC(=O)Oc3cc(C)cc(C)c32)cc1 (stereo unspecified)	-24	.	.	/	.	.	.	.
CC(C)NC(=O)N(C)C[C@H]1Oc2ncc(C#CC3CCCCC3)cc2C(=O)N([C@@H](C)CO)C[C@@H]1C	.	.	/	/	/	.	/	/
O=S(=O)(Nc1ccccc1N1CCCCC1)c1cccs1	-33	.	.	.	.	.	.	.
C[C@H](CO)N1C[C@H](C)[C@H](CN(C)CC2CCCCC2)Oc2c(NC(=O)c3nc4ccccc4s3)cccc2C1=O	.	/	.	.	.	.	/	/
COc1cc2cc(C(=O)Nc3ccc4c(c3)OCCO4)[nH]c2cc1OC	-21	.	.	.	.	.	.	.
COc1cccc(C(=O)NC2CC3CCCC(C2)N3S(=O)(=O)c2ccccc2)c1 (stereo unspecified)	-31	.	.	.	/	.	?	/
O=[N+]([O-])c1cncc([N+](=O)[O-])c1Nc1cccc(O)c1	-26	.	.	.	.	.	/	.
CC(/C=N/NC(=O)c1cc(C2CC2)[nH]n1)=C\c1ccccc1	.	.	.	.	/	/	/	/
COc1cc(C2CC(=O)Oc3ccc(C(C)(C)C)cc32)cc(OC)c1OC (stereo unspecified)	.	.	.	/	.	.	/	/
CC(C)COC(=O)NCCCOC(=O)Nc1ccccc1	/	/	/	/	.	.	/	/
COc1cccc(/C=N/NC(=O)c2c(-c3ccccc3)noc2C)c1O	/	/	/	/	/	.	/	/
O=C(NC(=S)NN1CCCCC1c1cccnc1)c1ccc(Br)cc1 (stereo unspecified)	/	.	.	/	.	.	/	/
COc1cccc(C(=O)Nc2cc(C)nn2-c2ccccc2)c1OC	-34	.	.	.	.	.	/	/	HepG2 tox=.
O=C(Cc1cccs1)NCCS(=O)(=O)N1CCN(c2ccccc2F)CC1	.	.	.	.	/	/	/	/

High-throughput results from PubChem BioAssay.
